Measurements taken from ChEMBL document CHEMBL4393666, “Synthesis and Anti-HCV Activities of 4'-Fluoro-2'-Substituted Uridine Triphosphates and Nucleotide Prodrugs: Discovery of 4'-Fluoro-2'- C-methyluridine 5'-Phosphoramidate Prodrug (AL-335) for the Treatment of Hepatitis C Infection” (J Med Chem, 2019).

Key:
[1] = Cytotoxicity against human HuH7 cells infected with HCV con1 subgenomic replicon assessed as reduction in cell viability measured after 3 days by CellTiter-blue cell viability assay; assay type: cell-based, Huh-7
In short: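 Con1 replicon Huh-7 cells treated as for the replicon assay (DMEM, 2% FBS, 0.5% DMSO, no G418, 37°C) for 3 days. Viability by CellTiter-Blue; CC50 by curve fitting.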

[2] = system: Hepatitis C virus; assay: Antiviral activity against HCV con1 subgenomic replicon infected in human HuH7 cells assessed as reduction in viral RNA replication by qRT-PCR analysis; assay type: functional, organism-based, Hepacivirus hominis; conditions: isolate Con1, Huh-7
In short: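 Con1 subgenomic replicon Huh-7 cells (neomycin selection, kept in DMEM/10% FBS with 0.25 mg/ml G418) treated with compounds in DMEM, 2% FBS, 0.5% DMSO, no G418, at 37°C. Total RNA extracted; HCV RNA copy number by multiplex Taqman QRT-PCR. EC50/EC90 by 4-parameter curve fit; EC50 is the mean of ≥2 independent runs.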

[3] = target: RNA-directed RNA polymerase (Hepacivirus hominis, UniProt O39930); assay: Inhibition of HCV NS5B RNA-dependent RNA polymerase activity assessed as reduction in radiolabeled-CTP incorporation into RNA using cIRES template measured after 2 hrs by microscintillation counting method
Chain of RNA-directed RNA polymerase (O39930 whole entry): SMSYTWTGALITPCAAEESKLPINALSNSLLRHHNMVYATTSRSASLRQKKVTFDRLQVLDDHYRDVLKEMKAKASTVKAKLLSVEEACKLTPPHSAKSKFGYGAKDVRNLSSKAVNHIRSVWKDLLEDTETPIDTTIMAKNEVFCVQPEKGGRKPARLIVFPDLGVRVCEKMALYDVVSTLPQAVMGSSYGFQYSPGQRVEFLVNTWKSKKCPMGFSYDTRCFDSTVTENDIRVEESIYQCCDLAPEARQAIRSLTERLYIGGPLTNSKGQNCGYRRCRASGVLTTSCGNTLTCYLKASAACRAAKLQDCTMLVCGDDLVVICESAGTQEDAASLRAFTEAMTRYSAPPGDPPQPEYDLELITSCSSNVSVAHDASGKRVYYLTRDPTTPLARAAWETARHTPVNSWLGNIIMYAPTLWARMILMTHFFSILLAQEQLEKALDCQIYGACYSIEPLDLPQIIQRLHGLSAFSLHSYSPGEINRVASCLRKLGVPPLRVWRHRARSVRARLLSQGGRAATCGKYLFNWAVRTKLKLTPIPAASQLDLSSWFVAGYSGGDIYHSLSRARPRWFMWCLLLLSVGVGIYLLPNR

SMILES | CC50 at 72 h [1] [nM] | EC50 [2] [nM] | IC50 [3] [nM]
CC(C)OC(=O)[C@H](C)NP(=O)(OC[C@H]1O[C@@H](n2ccc(=O)[nH]c2=O)[C@](C)(F)[C@@H]1O)Oc1ccccc1 (stereo partly drawn) | > 100000 | 220 | 
O=c1ccn([C@@H]2O[C@H](COP(=O)(O)OP(=O)(O)OP(=O)(O)O)[C@@H](O)[C@]2(O)CF)c(=O)[nH]1 |  |  | 280
C#C[C@@]1(F)[C@H](O)[C@@H](COP(=O)(O)OP(=O)(O)OP(=O)(O)O)O[C@H]1n1ccc(=O)[nH]c1=O |  |  | 330
CC(C)OC(=O)[C@H](C)NP(=O)(OC[C@@]1(F)O[C@@H](n2ccc(=O)[nH]c2=O)[C@@](F)(Cl)[C@@H]1O)Oc1ccccc1 (stereo partly drawn) | > 100000 | 45 | 
C[C@H](NP(=O)(OC[C@@]1(F)O[C@@H](n2ccc(=O)[nH]c2=O)[C@](C)(O)[C@@H]1O)Oc1ccccc1)C(=O)OC1CCCCC1 (stereo partly drawn) | 84000 | 40 | 
C#C[C@]1(O)[C@H](n2ccc(=O)[nH]c2=O)O[C@](F)(COP(=O)(O)OP(=O)(O)OP(=O)(O)O)[C@H]1O |  |  | 39
CC[C@]1(O)[C@H](n2ccc(=O)[nH]c2=O)O[C@](F)(COP(=O)(O)OP(=O)(O)OP(=O)(O)O)[C@H]1O |  |  | 84000
CC[C@]1(O)[C@H](n2ccc(=O)[nH]c2=O)O[C@](F)(COP(=O)(N[C@@H](C)C(=O)OC(C)C)Oc2ccccc2)[C@H]1O (stereo partly drawn) | > 100000 | 43000 | 
CC(C)OC(=O)[C@H](C)N[P@@](=O)(OC[C@@]1(F)O[C@@H](n2ccc(=O)[nH]c2=O)[C@](C)(O)[C@@H]1O)Oc1ccccc1 | > 100000 | 940 | 
CC(C)OC(=O)[C@H](C)NP(=O)(OC[C@@]1(F)O[C@@H](n2ccc(=O)[nH]c2=O)[C@](C)(O)[C@@H]1O)Oc1cccc2ccccc12 (stereo partly drawn) | > 85000 | 20 | 
CC(C)OC(=O)[C@H](C)NP(=O)(OC[C@H]1O[C@@H](n2ccc(=O)[nH]c2=O)[C@](C)(Cl)[C@@H]1O)Oc1ccccc1 (stereo partly drawn) | > 100000 | 120 | 
C=C[C@]1(O)[C@H](n2ccc(=O)[nH]c2=O)O[C@](F)(COP(=O)(N[C@@H](C)C(=O)OC(C)C)Oc2ccccc2)[C@H]1O (stereo partly drawn) | > 100000 | 8300 | 
C#C[C@]1(O)[C@H](n2ccc(=O)[nH]c2=O)O[C@](F)(COP(=O)(N[C@@H](C)C(=O)OC2CCCCC2)Oc2ccccc2)[C@H]1O (stereo partly drawn) | > 100000 | 70 | 
CCOC(=O)[C@H](C)NP(=O)(N[C@@H](C)C(=O)OCC)OC[C@@]1(F)O[C@@H](n2ccc(=O)[nH]c2=O)[C@](C)(O)[C@@H]1O | > 100000 | 7500 | 
CC(C)OC(=O)[C@H](C)NP(=O)(OC[C@@]1(F)O[C@@H](n2ccc(=O)[nH]c2=O)[C@](C)(Cl)[C@@H]1O)Oc1ccccc1 (stereo partly drawn) | > 100000 | 100 | 
CC(C)OC(=O)[C@H](C)NP(=O)(OC[C@@]1(F)O[C@@H](n2ccc(=O)[nH]c2=O)[C@](C)(F)[C@@H]1O)Oc1ccccc1 (stereo partly drawn) | > 100000 | 310 | 
O=c1ccn([C@@H]2O[C@](F)(COP(=O)(O)OP(=O)(O)OP(=O)(O)O)[C@@H](O)[C@]2(O)CF)c(=O)[nH]1 |  |  | 150
C#C[C@]1(F)[C@H](n2ccc(=O)[nH]c2=O)O[C@](F)(COP(=O)(O)OP(=O)(O)OP(=O)(O)O)[C@H]1O |  |  | 340
C[C@H](NP(=O)(OC[C@@]1(F)O[C@@H](n2ccc(=O)[nH]c2=O)[C@](C)(O)[C@@H]1O)Oc1ccccc1)C(=O)OCC(C)(C)C (stereo partly drawn) | > 100000 | 40 | 
C#C[C@@]1(O)[C@H](O)[C@@H](COP(=O)(O)OP(=O)(O)OP(=O)(O)O)O[C@H]1n1ccc(=O)[nH]c1=O |  |  | 27
CC(C)OC(=O)[C@H](C)NP(=O)(OC[C@@]1(F)O[C@@H](n2ccc(=O)[nH]c2=O)[C@](C)(O)[C@@H]1O)Oc1ccc(Cl)cc1 (stereo partly drawn) | > 100000 | 80 | 
CC(C)OC(=O)[C@H](C)NP(=O)(N[C@@H](C)C(=O)OC(C)C)OC[C@@]1(F)O[C@@H](n2ccc(=O)[nH]c2=O)[C@](C)(O)[C@@H]1O | > 100000 | 6600 | 
C=C[C@]1(O)[C@H](n2ccc(=O)[nH]c2=O)O[C@](F)(COP(=O)(O)OP(=O)(O)OP(=O)(O)O)[C@H]1O |  |  | 6400
